Format in all cases: cell-based
Experiment [1] deals with T1, Short transient receptor potential channel 3 (Homo sapiens) (UniProt Q13507).
T1 sequence (whole entry): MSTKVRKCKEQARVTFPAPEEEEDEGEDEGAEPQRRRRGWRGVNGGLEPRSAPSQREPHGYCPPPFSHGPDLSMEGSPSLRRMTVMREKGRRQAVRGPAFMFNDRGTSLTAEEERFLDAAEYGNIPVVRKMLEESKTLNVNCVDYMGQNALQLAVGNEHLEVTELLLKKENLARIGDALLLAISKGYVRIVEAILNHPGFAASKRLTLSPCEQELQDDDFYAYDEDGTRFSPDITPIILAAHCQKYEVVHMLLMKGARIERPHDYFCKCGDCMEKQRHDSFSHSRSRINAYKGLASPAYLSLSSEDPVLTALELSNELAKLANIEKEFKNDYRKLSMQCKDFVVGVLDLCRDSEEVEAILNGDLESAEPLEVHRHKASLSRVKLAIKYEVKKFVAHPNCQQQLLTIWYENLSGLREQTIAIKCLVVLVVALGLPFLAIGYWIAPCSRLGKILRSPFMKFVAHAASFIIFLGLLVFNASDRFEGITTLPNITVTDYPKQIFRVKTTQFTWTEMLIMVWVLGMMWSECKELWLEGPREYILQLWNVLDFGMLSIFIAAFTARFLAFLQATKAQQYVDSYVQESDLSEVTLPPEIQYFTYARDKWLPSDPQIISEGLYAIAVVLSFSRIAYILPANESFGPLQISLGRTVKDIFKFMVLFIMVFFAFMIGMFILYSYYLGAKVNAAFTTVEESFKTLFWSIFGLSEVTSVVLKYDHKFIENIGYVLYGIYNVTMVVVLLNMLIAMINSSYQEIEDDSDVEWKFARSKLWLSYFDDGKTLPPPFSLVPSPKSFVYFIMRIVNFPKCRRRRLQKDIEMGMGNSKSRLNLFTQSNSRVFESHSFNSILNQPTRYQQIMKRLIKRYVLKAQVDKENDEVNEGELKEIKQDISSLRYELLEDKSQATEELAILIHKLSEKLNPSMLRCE
The experiment is described as follows: Agonist activity at human TRPC3 expressed in HEK293 cells assessed as increase in intracellular calcium level measured for 2.5 mins by Fluo-8-AM dye based fluorescence assay. In short, it runs like this: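 HEK293 cells stably expressing human TRPC3, run on a FlexStation at 32 °C. Loaded with FMP dye, or Fluo-type Ca2+ dye with 2 mM probenecid. Extracellular NaCl/HEPES saline, pH 7.4, with 2 mM Ca2+ (standard) or 0.5 mM Ca2+. Read as F/F0. In 0.5 mM Ca2+, FMP EC50 from a Hill fit, n = 6.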
On the technique in general: A change in cytosolic calcium serves as a functional read-out for many receptors and channels.

The target in experiment [2] is T2, Short transient receptor potential channel 7 (Homo sapiens) (UniProt Q9HCX4).
T2 sequence (whole entry): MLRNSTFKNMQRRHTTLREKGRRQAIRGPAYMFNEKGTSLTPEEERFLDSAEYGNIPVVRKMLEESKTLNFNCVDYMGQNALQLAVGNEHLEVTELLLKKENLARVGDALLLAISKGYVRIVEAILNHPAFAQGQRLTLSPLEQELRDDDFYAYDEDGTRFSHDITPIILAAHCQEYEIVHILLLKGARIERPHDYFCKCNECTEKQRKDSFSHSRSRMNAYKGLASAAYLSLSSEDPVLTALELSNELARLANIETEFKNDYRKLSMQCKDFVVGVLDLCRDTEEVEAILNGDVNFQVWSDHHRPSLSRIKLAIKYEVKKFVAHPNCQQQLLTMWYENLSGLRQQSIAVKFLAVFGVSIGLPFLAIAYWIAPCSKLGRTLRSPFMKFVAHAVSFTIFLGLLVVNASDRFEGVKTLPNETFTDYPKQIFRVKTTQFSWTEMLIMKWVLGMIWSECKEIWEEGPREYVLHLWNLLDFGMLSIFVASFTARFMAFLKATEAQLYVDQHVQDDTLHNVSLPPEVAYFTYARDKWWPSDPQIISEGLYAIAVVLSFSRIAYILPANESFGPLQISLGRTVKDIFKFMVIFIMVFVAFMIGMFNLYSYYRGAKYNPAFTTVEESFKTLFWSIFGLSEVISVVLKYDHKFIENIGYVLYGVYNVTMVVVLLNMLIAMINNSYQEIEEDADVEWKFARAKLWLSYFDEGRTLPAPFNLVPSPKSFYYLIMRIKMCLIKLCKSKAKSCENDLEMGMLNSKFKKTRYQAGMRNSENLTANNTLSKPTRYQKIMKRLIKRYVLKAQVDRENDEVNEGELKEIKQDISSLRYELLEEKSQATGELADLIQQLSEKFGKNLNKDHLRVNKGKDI
The experiment can be described thus: (§1) Agonist activity at human TRPC7 receptor expressed in HEK293 cells assessed as induction of channel current in presence of 0.1 mM Ca2+ by whole cell patch-clamp method. In short, it runs like this: (§2)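 Whole-cell voltage clamp on doxycycline-induced stable HEK293 TRPC7 cells. Pipette (mM): 110 CsCl, 10 HEPES, 10 BAPTA, 1 MgCl2, 4.77 CaCl2 (400 nM free Ca2+), pH 7.2. Bath has 0.1 mM CaCl2, and compound is perfused in bath at increasing concentrations. Ramps run from +100 to −100 mV (100 ms) every 1 s from a 0 mV hold.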
(Patch clamp records ionic current or voltage across a cell membrane.)

The target of experiment [3] is T3, Short transient receptor potential channel 7 (Homo sapiens, UniProt Q9HCX4).
T3 sequence (Q9HCX4 whole entry): T2 sequence (whole entry)
Described as §1. In a few lines: as §2

Experiment [4] addresses Transient receptor potential cation channel subfamily A member 1 (Homo sapiens) (UniProt O75762). The experiment is described as follows: Inhibition of human TRPA1 expressed in HEK293 cells assessed as decrease in flufenamic acid-evoked increase in intracellular calcium level at 22 uM preincubated for 2 mins followed by flufenamic acid addition measured for 2.5 mins by Fluo8-AM dye-based fluorescence assay relative to control. In short, it runs like this:
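Same TRP panel as for the stimulation tests, with FMP dye for TRPC4 and M5 and Fluo8-AM for TRPA1, V1 and M8. Compound applied for 2 min before the channel agonist (TRPC4: 1 μM DAMGO). Inhibition of the agonist response measured on a FlexStation at 32 °C.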

Activity calls are given as the source filed them. The calls are words filed in the database; no cut-off is given here.

This is an account of results in ChEMBL document CHEMBL4014306, “Pyrazolopyrimidines as Potent Stimulators for Transient Receptor Potential Canonical 3/6/7 Channels” (J Med Chem, 2017).

As a reminder, the EC50 is the concentration at which the effect is half-maximal. What is called inhibition is how much of the control response was suppressed.

Transient receptor potential cation channel subfamily A member 1 (Homo sapiens), sequence (O75762 whole entry): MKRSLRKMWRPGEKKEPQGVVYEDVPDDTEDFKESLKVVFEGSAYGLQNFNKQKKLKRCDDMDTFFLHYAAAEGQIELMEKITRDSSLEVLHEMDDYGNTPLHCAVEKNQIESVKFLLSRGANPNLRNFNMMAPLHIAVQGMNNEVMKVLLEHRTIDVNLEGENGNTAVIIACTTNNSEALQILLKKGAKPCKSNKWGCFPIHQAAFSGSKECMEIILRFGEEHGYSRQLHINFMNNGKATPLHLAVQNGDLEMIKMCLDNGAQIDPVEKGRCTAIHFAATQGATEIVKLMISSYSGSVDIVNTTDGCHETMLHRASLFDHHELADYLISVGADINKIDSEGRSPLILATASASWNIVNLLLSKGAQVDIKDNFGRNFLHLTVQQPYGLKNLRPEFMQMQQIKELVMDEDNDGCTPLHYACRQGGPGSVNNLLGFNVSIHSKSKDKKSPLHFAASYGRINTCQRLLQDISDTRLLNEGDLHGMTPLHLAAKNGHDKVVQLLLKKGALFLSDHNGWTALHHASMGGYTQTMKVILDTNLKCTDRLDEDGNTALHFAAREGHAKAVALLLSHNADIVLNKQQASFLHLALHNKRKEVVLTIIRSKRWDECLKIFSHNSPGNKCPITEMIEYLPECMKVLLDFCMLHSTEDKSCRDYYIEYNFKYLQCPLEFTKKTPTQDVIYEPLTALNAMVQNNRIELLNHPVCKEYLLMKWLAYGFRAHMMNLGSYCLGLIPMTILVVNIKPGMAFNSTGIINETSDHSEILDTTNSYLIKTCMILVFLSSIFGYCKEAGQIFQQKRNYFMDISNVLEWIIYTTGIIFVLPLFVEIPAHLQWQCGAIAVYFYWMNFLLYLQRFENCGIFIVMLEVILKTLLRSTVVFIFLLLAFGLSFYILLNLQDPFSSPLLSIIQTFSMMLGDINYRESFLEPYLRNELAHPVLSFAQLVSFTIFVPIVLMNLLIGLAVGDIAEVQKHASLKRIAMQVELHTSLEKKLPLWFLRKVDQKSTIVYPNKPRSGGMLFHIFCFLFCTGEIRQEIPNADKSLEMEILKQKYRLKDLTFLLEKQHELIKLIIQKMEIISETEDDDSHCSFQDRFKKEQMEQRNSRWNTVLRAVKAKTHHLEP

Take `CCOC(=O)N1CCC(c2cc(O)n3nc(C)c(-c4ccc(F)cc4)c3n2)CC1`: the result in experiment [1] was inactive. In experiment [2], the Activity entry is “Dose-dependent effect”. In experiment [3], the 50% effective concentration (EC50) is 1130 nM.

`CCOC(=O)N1CCC(c2cc(O)n3nc(C)c(-c4ccc(C(F)(F)F)cc4)c3n2)CC1`: the inhibition in experiment [4] is less than 20%.
